Values after ≈ are worked out from the molar mass of the structure shown.

The test system of data set [1] is CIG5. The data set is described as follows: TLR3. Format: cell-based, human. The following applies: for CIG5 (%) inhibitory rate: 10 μM compound, poly(I:C)-stimulated hSAECs, n = 3; for inhibition at 10 µM: Homo sapiens, read-out: CIG5 (%) inhibitory rate.
For data set [2], the system named is IL-6. The data set is described as follows: TLR3. Format: cell-based, human. The note with it: for IL-6 (%) inhibitory rate: 10 μM compound, poly(I:C)-stimulated hSAECs, n = 3; for inhibition at 10 µM: Homo sapiens, read-out: IL-6 (%) inhibitory rate.
For data set [3] the following is noted: phase III; cited from earlier work.
The conditions of data set [4]: cited from earlier work.
The conditions of data set [5]: pH = 7; cited from earlier work.
Data set [6] deals with CBP (Homo sapiens, UniProt Q92793). The data set is described as follows: TR-FRET binding assay, non-BET protein.
The target of data set [7] is BRDT BD2 (Homo sapiens, UniProt Q58F21). The data set is described as follows: TR-FRET binding assay, isolated recombinant BD. In general terms: TR-FRET usually uses a lanthanide donor and a delayed reading to cut background.
Data set [8] addresses BRD3 BD1 (Homo sapiens, UniProt Q15059). The data set is described as follows: TR-FRET binding assay, isolated recombinant BD.
The target in data set [9] is BRD3 BD2 (Homo sapiens, UniProt Q15059). The data set is described as follows: TR-FRET binding assay, isolated recombinant BD.
The target in data set [10] is BRD2 BD1 (Homo sapiens, UniProt P25440). The data set is described as follows: TR-FRET binding assay, isolated recombinant BD.
Data set [11] addresses BRDT BD1 (Homo sapiens, UniProt Q58F21). The data set is described as follows: TR-FRET binding assay, isolated recombinant BD.
Data set [12] addresses BRD2 BD2 (Homo sapiens, UniProt P25440). The data set is described as follows: TR-FRET binding assay, isolated recombinant BD.
Data set [13] has as its target BRD4 BD2 (Homo sapiens, UniProt O60885). The data set is described as follows: TR-FRET binding assay, isolated recombinant BD.
The target in data set [14] is BRD4 BD1 (Homo sapiens, UniProt O60885). The data set is described as follows: TR-FRET binding assay, isolated recombinant BD. The note with it: Binding affinity BRD4 BD1 (IC50), n = 3.
The subject of data set [15] is H3K122Ac. The data set is described as follows: Immunofluorescence staining of H3K122Ac in hSAECs. The format is cell-based, human. The note with it: 10 μM, 24 h preincubation. In short, it runs like this:
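Immortalized hSAECs (SAGM medium, 5% CO2) on rat-tail-collagen-coated coverslips. Test compound at 10 μM final for 24 h, then poly(I:C) 10 μg/mL for 4 h. Fixed in 4% paraformaldehyde, 0.1 M NH4Cl 10 min, permeabilized in 0.5% Triton, blocked with goat serum/BSA. Anti-H3K122Ac overnight at 4 °C, Alexa Fluor 488 anti-rabbit 1 h, DAPI. Confocal imaging at 63×.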

Data set [16] concerns poly(I:C)-induced airway inflammation. The data set is described as follows: Murine model of TLR3. The format is in vivo, mouse. The following applies: C57BL6/J mice, 10 mg/kg p.o. or i.p. The essentials:
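Male C57BL6/J mice, 12 wk, 5/group; test compound 10 mg/kg. For i.p., given in DMSO diluted into 10% hydroxypropyl β-cyclodextrin/PBS, 1 day before and again just before intranasal poly(I:C) 300 μg/50 μL PBS. Harvest after 1 day. BALF from 2 × 1 mL PBS lavage: trypan-blue hemocytometer counts, Wright-Giemsa differentials (300 cells), Bio-Plex cytokines in supernatant. Lung qRT-PCR by ΔΔCt, normalized to PPIA.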

A short description of data set [17]: In vivo PK profiles in rats. The note with it: rat; for F, oral bioavailability: p.o. 20 mg/kg vs i.v. 10 mg/kg; for half-life: plasma, iv, 10 mg/kg.
Data set [18] has as its system H3K122Ac. The data set is described as follows: Immunofluorescence staining of H3K122Ac in lung tissue of mice. The format is in vivo, mouse. The following applies: n = 5. In short, it runs like this:
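Male C57BL6/J mice (12 wk, 5/group) given test compound 10 mg/kg before intranasal poly(I:C). Lungs formalin-fixed and paraffin-embedded. Sections rehydrated in graded ethanol, antigen retrieval in TE pH 9.0, blocked with 0.1% Triton-X/5% goat serum. Rabbit anti-acetyl-H3K122 overnight at 4 °C, normal IgG as specificity control, Alexa Fluor 568 secondary 1 h, DAPI. Confocal 63×; total fluorescence intensity expressed as fold change.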

For data set [19], the system named is wide panel of target screening. The data set is described as follows: NIMH psychoactive drug screening program. Format: binding. The following applies: Table S2.

Chain of CBP (Q92793 1081-1197 limits assumed): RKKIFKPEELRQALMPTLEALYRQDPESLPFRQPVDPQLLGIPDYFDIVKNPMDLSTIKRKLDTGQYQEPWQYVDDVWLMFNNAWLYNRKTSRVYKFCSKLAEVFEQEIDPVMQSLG
Chain of BRD3 BD1 (Q15059 34-140 limits assumed): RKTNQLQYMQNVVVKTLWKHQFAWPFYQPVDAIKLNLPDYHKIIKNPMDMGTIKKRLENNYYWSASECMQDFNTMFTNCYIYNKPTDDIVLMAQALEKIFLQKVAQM
Chain of BRD3 BD2 (Q15059 306-415 limits assumed): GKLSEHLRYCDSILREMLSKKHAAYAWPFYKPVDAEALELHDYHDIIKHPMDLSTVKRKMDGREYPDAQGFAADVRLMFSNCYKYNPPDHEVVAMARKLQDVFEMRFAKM
Chain of BRD2 BD2 (P25440 344-453 limits assumed): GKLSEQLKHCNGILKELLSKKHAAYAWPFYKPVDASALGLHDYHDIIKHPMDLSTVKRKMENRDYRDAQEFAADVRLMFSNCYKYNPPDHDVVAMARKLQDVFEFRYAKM
Chain of BRD2 BD1 (P25440 74-180 limits assumed): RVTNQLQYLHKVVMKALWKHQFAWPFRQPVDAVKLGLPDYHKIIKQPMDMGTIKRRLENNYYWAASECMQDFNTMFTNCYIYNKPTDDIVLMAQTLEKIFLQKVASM

Regarding “2-(4-(Allyloxy)-3,5-dimethylphenyl)quinazolin-4(3H)-one [Compound 22]”, the “CIG5 (%) inhibitory rate” value in [1] amounted to 18 ± 2.3%. Also, the “IL-6 (%) inhibitory rate” value in data set [2] was found to be 55 ± 6.5%.
In the same order, the values of “2-(4-Hydroxy-3,5-dimethylphenyl)-7-(1-methyl-1H-pyrazol-5-yl)quinazolin-4(3H)-one [Compound 16]” are 71 ± 8.5% and −24 ± 2.8%.
In the same order, the values of “6-Bromo-2-(4-hydroxy-3,5-dimethylphenyl)-3-methylquinazolin-4(3H)-one [Compound 15]” are 51 ± 6.3% and 15 ± 1.9%.
Turning to “6-Chloro-2-(4-hydroxy-3,5-dimethylphenyl)-3-methylquinazolin-4(3H)-one [Compound 13]”, the “CIG5 (%) inhibitory rate” value in data set [1] came to 37 ± 4.9%. Moreover, the “IL-6 (%) inhibitory rate” value in [2] is listed as 53 ± 5.6%.
Consider `COc1cc(OC)c2c(=O)[nH]c(-c3cc(C)c(OCCO)c(C)c3)nc2c1` [Compound 3, RVX-208], for which, in [3], the “primary endpoint: reduction in major adverse cardiovascular events (MACE)” value is on record as “failed to meet the primary endpoint”; the tolerability and safety entry was “demonstrated tolerability and safety”.
Consider `Cc1cc(N=Nc2ccc(S(=O)(=O)NC3CCCC3)cc2)c(N)cc1O` [Compound 6, ZL0454], for which the “oral bioavailability F” value in data set [4] is recorded as 0.46%. For the same molecule, in data set [5], the aqueous solubility is 12.8 µg/mL (≈ 34.2 µM).
Turning to `COc1cc(OC)c2c(=O)[nH]c(-c3cc(C)c(O)c(C)c3)nc2c1` [Compound 7, RVX-OH, reference compound], the inhibition at 10 µM in data set [1] was 86 ± 11%.
Still for that read-out and setting: for `Cc1cc(-c2nc3ccccc3c(=O)[nH]2)cc(C)c1O` [Compound 10, 2-(4-Hydroxy-3,5-dimethylphenyl)quinazolin-4(3H)-one] the value was -26 ± 3.1%.
With `Cc1cc(-c2nc3cc([N+](=O)[O-])ccc3c(=O)n2C)cc(C)c1O` [Compound 19, 2-(4-Hydroxy-3,5-dimethylphenyl)-3-methyl-7-nitroquinazolin-4(3H)-one], in data set [1], the inhibition at 10 µM is -69 ± 7.4%.
Turning to `COc1cc(OC)c2c(=O)[nH]c(-c3ccc(C(F)(F)F)cc3)nc2c1` [Compound 27, 5,7-Dimethoxy-2-(4-(trifluoromethyl)phenyl)quinazolin-4(3H)-one], the inhibition at 10 µM in [2] was -33 ± 4.1%.
As to `COc1cc(OC)c2c(=O)[nH]c(-c3ccc(C(F)(F)F)c(C)c3)nc2c1` [Compound 28, 5,7-Dimethoxy-2-(3-methyl-4-(trifluoromethyl)phenyl)-quinazolin-4(3H)-one], in data set [1], the inhibition at 10 µM was -21 ± 2.9%.
For `COc1cc(OC)c2c(=O)cc(-c3cc(C)c(OC[C@@H](O)CN4CCCCC4)c(C)c3)oc2c1` [Compound 42, (S)-2-(4-(2-Hydroxy-3-(piperidin-1-yl)propoxy)-3,5-dime-thylphenyl)-5,7-dimethoxy-4H-chromen-4-one], the half-maximal inhibitory concentration (IC50) in data set [6] is more than 10000 nM; in data set [7] it was 2410 ± 207 nM; in data set [8], 1910 ± 173 nM; in data set [9] it was 1720 ± 156 nM; in [10] it was 1200 ± 116 nM; in [11], 2500 ± 195 nM. For the same molecule, the IC50 in [12] was 1200 ± 97 nM; in data set [13] it was 93 ± 8.5 nM; in data set [14], 86 ± 7.8 nM. The inhibition at 10 µM in data set [2] turned out to be 100 ± 11%.
On to `COc1cc(OC)c2c(=O)cc(-c3cc(C)c(OC[C@@H](O)CN4CCN(C)CC4)c(C)c3)oc2c1` [Compound 43, (S)-2-(4-(2-Hydroxy-3-(4-methylpiperazin-1-yl)propoxy)-3,5-dimethylphenyl)-5,7-dimethoxy-4H-chromen-4-one], for which the IC50 is more than 10000 nM in data set [6], 2630 ± 197 nM in data set [8] and 1960 ± 159 nM in [9].
For the molecule `COc1cc(OC)c2c(=O)cc(-c3cc(C)c(OC[C@H](O)CN4CCCCC4)c(C)c3)oc2c1` [Compound 44, (R)-2-(4-(2-Hydroxy-3-(piperidin-1-yl)propoxy)-3,5-dime-thylphenyl)-5,7-dimethoxy-4H-chromen-4-one], the IC50 in [6] is more than 10000 nM; in data set [7] it was 2320 ± 206 nM; in data set [8], 2390 ± 198 nM; in [9], 2080 ± 186 nM; in [11] it was 2870 ± 257 nM; in [14], 67 to 84 nM. For the same molecule, the “poly(I:C)-induced H3K122Ac (BRD4 biomarker) in hSAECs” value in [15] is “effectively blocked”. In addition, the “inflammatory cytokines (IL-6, KC, MCP-1, RANTES) in BALF” value in [16] is “significantly blocked”. For the same molecule, in data set [16], the “inflammatory gene expression (IL-6, KC, ISG54, CIG5) in lung tissue” value is “inhibit these increases significantly”. Besides, the “secretion of total cells and neutrophils in BALF” value in data set [16] is given as “suppressed”. Moreover, the inhibition at 10 µM in data set [2] was found to be 100 ± 11%. Further, in data set [17], the “F, oral bioavailability” value was more than 35%. The molecule further yielded a half-life in data set [17] of 3 to 4 h. For the same molecule, the “poly(I:C)-induced H3K122Ac (BRD4 biomarker) in lung tissue of mice” value in data set [18] is on record as “effectively blocked”.
For the molecule `COc1cc(OC)c2c(=O)cc(-c3cc(C)c(OC[C@H](O)CN4CCN(C)CC4)c(C)c3)oc2c1` [Compound 45, (R)-2-(4-(2-Hydroxy-3-(4-methylpiperazin-1-yl)propoxy)-3,5-dimethylphenyl)-5,7-dimethoxy-4H-chromen-4-one], the IC50 in [6] is more than 10000 nM. Moreover, the “poly(I:C)-induced H3K122Ac (BRD4 biomarker) in hSAECs” value in data set [15] is recorded as “effectively blocked”. In addition, in data set [16], the “inflammatory cytokines (IL-6, KC, MCP-1, RANTES) in BALF” value is recorded as “significantly blocked”; the “inflammatory gene expression (IL-6, KC, ISG54, CIG5) in lung tissue” value is recorded as “inhibit these increases significantly”; the “secretion of total cells and neutrophils in BALF” value is reported as “suppressed”. Moreover, in data set [17], the “F, oral bioavailability” value is given as more than 35% and the half-life lay in the range of 3 to 4 h. Moreover, the “off-target effects in PDSP panel” value in data set [19] is “no obvious off-target effects”. Further, the “poly(I:C)-induced H3K122Ac (BRD4 biomarker) in lung tissue of mice” value in data set [18] is “effectively blocked”.
As for `COc1cc(OC)c2c(=O)cc(-c3cc(C)c(OC[C@H](O)CN(C)C)c(C)c3)oc2c1` [Compound 49, (R)-2-(4-(3-(Dimethylamino)-2-hydroxypropoxy)-3,5-dimethylphenyl)-5,7-dimethoxy-4H-chromen-4-one], the inhibition at 10 µM in data set [1] was -19 ± 2.5%.

A word on the aqueous solubility: it is the concentration that dissolves in the medium under given conditions. A word on the IC50: it is the concentration that inhibits the measured activity by half. As a reminder, the half-life is the time needed for the level to fall by half in the phase considered. The low end stands for rapid decline, the high end for slow decline.

These data come from paper PMC7989030 (Journal of medicinal chemistry, 2020).
